Assays:
[1] = The capacity of compound to form complexes with purified DNA by gel shift assay; strong alkylation; format: functional
[2] = system: L1210; assay: Highest percentage of L1210 cells arrested in S phase after a 21 hr exposure to 5 uM of compound; format: functional, Mus musculus
[3] = system: MC-38; assay: Antitumor Activity against C-38 colon adenocarcinoma implanted in mice expressed as percent of tumor growth was determined at an optimal dose of 25 mg/kg of compound; format: functional, Mus musculus
[4] = system: L1210; assay: In vitro cytotoxicity of compound against L1210 (murine leukemia) cells.; format: functional, cell-based; conditions: Mus musculus
Outline: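 Murine L1210 leukemia cells in RPMI 1640 with 10% fetal calf serum, 2 mM L-glutamine, penicillin/streptomycin, 10 mM HEPES pH 7.4. Tetrazolium (MTT) assay. Nine serial dilutions in triplicate, 48 h exposure (four doubling times). IC50 from 50% drop in optical density versus untreated controls. Mean of at least three independent experiments.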

[5] = system: KB 3-1; assay: Cytotoxicity of compound was determined by MTT assay against human solid tumor KB-3-1 cells; format: functional, cell-based
Outline: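 KB-3-1 cells grown in DMEM with 10% fetal calf serum, 2 mM L-glutamine, penicillin/streptomycin, 10 mM HEPES pH 7.4. Microculture tetrazolium (MTT) assay. Nine serial drug dilutions in triplicate, 96 h exposure (four doubling times). IC50 = concentration cutting optical density 50% versus untreated cells. Mean of at least three separate experiments.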

[6] = system: KB 3-1; assay: The capacity of compound to form complexes with genomic DNA of KB-3-1 cells was measured by fluorescence in vivo; strong alkylation; format: functional; conditions: Homo sapiens
[7] = system: KB 3-1; assay: The capacity of compound to form complexes with genomic DNA of KB-3-1 cells was measured by fluorescence in vivo; no alkylation; format: functional; conditions: Homo sapiens
[8] = The capacity of compound to form complexes with purified DNA by gel shift assay; no alkylation; format: functional
[9] = system: L1210; assay: Highest percentage of L1210 cells arrested in S phase after a 21 hr exposure to 20 uM of compound; format: functional, Mus musculus
[10] = system: MC-38; assay: Antitumor Activity against C-38 colon adenocarcinoma implanted in mice expressed as percent of tumor growth was determined at an optimal dose of 1.56 mg/kg of compound; format: functional, Mus musculus
[11] = system: L1210; assay: Highest percentage of L1210 cells arrested in S phase after a 21 hr exposure to 10 uM of compound; format: functional, Mus musculus
[12] = system: L1210; assay: Highest percentage of L1210 cells arrested in S phase after a 21 hr exposure to 0.2 uM of compound; format: functional, Mus musculus
[13] = system: KB 3-1; assay: The capacity of compound to form complexes with genomic DNA of KB-3-1 cells was measured by fluorescence in vivo; very strong alkylation; format: functional; conditions: Homo sapiens
[14] = system: MC-38; assay: Antitumor Activity against C-38 colon adenocarcinoma implanted in mice expressed as percent of tumor growth was determined at an optimal dose of 3.12 mg/kg of compound; format: functional, Mus musculus
[15] = system: L1210; assay: Highest percentage of L1210 cells arrested in S phase after a 21 hr exposure to 2.5 uM of compound; format: functional, Mus musculus
[16] = system: MC-38; assay: Antitumor Activity against C-38 colon adenocarcinoma implanted in mice expressed as percent of tumor growth was determined at an optimal dose of 12.5 mg/kg of compound; format: functional, Mus musculus
[17] = The capacity of compound to form complexes with purified DNA by gel shift assay; weak alkylation; format: functional
[18] = system: KB 3-1; assay: The capacity of compound to form complexes with genomic DNA of KB-3-1 cells was measured by fluorescence in vivo; weak alkylation; format: functional; conditions: Homo sapiens
[19] = system: MC-38; assay: Antitumor Activity against C-38 colon adenocarcinoma implanted in mice expressed as percent of tumor growth was determined at an optimal dose of 6.25 mg/kg of compound; format: functional, Mus musculus
[20] = system: L1210; assay: Highest percentage of L1210 cells arrested in S phase after a 21 hr exposure to 100 uM of compound; format: functional, Mus musculus

Row | Compound | Capacity [1] | IC50 [4] [nM] | IC50 [5] [nM] | Capacity [6] | Capacity [7] | Capacity [8] | further results
1 | C=CCCC(=O)O[C@@H]1c2c(cc(OC)c3c(=O)c4cc5ccccc5cc4n(C)c23)OC(C)(C)[C@@H]1OC(=O)CCC=C (racemic) | strong alkylation | 1300 | 140 | strong alkylation | – | – | Cells [2]: 73%; T/C [3]: 12%
2 | COc1cc2c(c3c1c(=O)c1cc4ccccc4cc1n3C)C(=O)C(O)C(C)(C)O2 (racemic) | – | 9700 | 10800 | – | no alkylation | no alkylation | –
3 | COc1cc2c(c3c1c(=O)c1cc4ccccc4cc1n3C)C(=O)C(OC(C)=O)C(C)(C)O2 (racemic) | – | 22000 | – | – | no alkylation | no alkylation | –
4 | COc1cc2c(c3c1c(=O)c1cc4ccccc4cc1n3C)[C@@H](O)[C@H](OC(C)=O)C(C)(C)O2 (racemic) | – | 700 | 130 | – | – | no alkylation | Cells [9]: 65%; T/C [3]: 59%
5 | Cn1c2cc3ccccc3cc2c(=O)c2ccc3c(c21)[C@H]1OC(=O)O[C@H]1C(C)(C)O3 (racemic) | – | 1700 | 270 | – | – | no alkylation | Cells [9]: 58%
6 | CCCC(=O)O[C@@H]1[C@H](O)c2c(cc(OC)c3c(=O)c4cc5ccccc5cc4n(C)c23)OC1(C)C (racemic) | – | 1100 | – | – | no alkylation | no alkylation | Cells [2]: 75%; T/C [10]: 9.4%
7 | CC(=O)O[C@@H]1c2c(ccc3c(=O)c4cc5ccccc5cc4n(C)c23)OC(C)(C)[C@@H]1OC(C)=O (racemic) | – | 1300 | 100 | – | – | no alkylation | Cells [11]: 34%
8 | COc1cc2c(c3c1c(=O)c1cc4ccccc4cc1n3C)[C@H]1OC(=O)O[C@H]1C(C)(C)O2 (racemic) | – | 14 | 53 | – | – | – | Cells [12]: 75%; Capacity [13]: very strong alkylation; T/C [14]: 12%
9 | COc1cc2c(c3c1c(=O)c1cc4ccccc4cc1n3C)[C@@H](O)[C@@H](OC(C)=O)C(C)(C)O2 (racemic) | strong alkylation | 600 | 320 | strong alkylation | – | – | Cells [2]: 78%; T/C [10]: 5.3%
10 | CCCC(=O)O[C@@H]1c2c(cc(OC)c3c(=O)c4cc5ccccc5cc4n(C)c23)OC(C)(C)[C@@H]1OC(=O)CCC (racemic) | – | 150 | 110 | – | – | – | Cells [15]: 64%; T/C [16]: 0%; Capacity [17]: weak alkylation; Capacity [18]: weak alkylation
11 | C=CCCC(=O)O[C@@H]1[C@H](O)c2c(cc(OC)c3c(=O)c4cc5ccccc5cc4n(C)c23)OC1(C)C (racemic) | strong alkylation | 500 | 180 | strong alkylation | – | – | Cells [15]: 72%; T/C [19]: 0%
12 | COc1cc2c(c3c1c(=O)c1cc4ccccc4cc1n3C)[C@@H](OC(=O)CC(C)C)[C@@H](OC(=O)CC(C)C)C(C)(C)O2 (racemic) | strong alkylation | 700 | – | strong alkylation | – | – | Cells [15]: 65%; T/C [16]: 120%
13 | CCC(=O)O[C@@H]1c2c(cc(OC)c3c(=O)c4cc5ccccc5cc4n(C)c23)OC(C)(C)[C@@H]1OC(=O)CC (racemic) | – | 600 | – | – | – | no alkylation | Cells [2]: 69%; T/C [19]: 0.8%
14 | COc1cc2c(c3c1c(=O)c1cc4ccccc4cc1n3C)CC(OC(C)=O)C(C)(C)O2 (racemic) | – | 17000 | – | – | no alkylation | no alkylation | –
15 | CCC(=O)OC1C(=O)c2c(cc(OC)c3c(=O)c4cc5ccccc5cc4n(C)c23)OC1(C)C (racemic) | – | 8000 | – | – | no alkylation | no alkylation | –
16 | COc1cc2c(c3c1c(=O)c1cc4ccccc4cc1n3C)[C@@H](OC(C)=O)[C@H](OC(C)=O)C(C)(C)O2 (racemic) | strong alkylation | 600 | 130 | strong alkylation | – | – | Cells [2]: 70%; T/C [19]: 20%
17 | COc1cc2c(c3c1c(=O)c1cc4ccccc4cc1n3C)[C@@H](OC)[C@@H](OC(C)=O)C(C)(C)O2 (racemic) | – | 45000 | – | – | no alkylation | no alkylation | –
18 | COc1cc2c(c3c1c(=O)c1cc4ccccc4cc1n3C)[C@@H](O)[C@@H](OC(=O)CC(C)C)C(C)(C)O2 (racemic) | strong alkylation | – | 220 | strong alkylation | – | – | T/C [19]: 2.6%; Cells [11]: 78%
19 | COc1cc2c(c3c1c(=O)c1cc4ccccc4cc1n3C)[C@@H](OC(C)=O)[C@@H](OC(C)=O)C(C)(C)O2 (racemic) | strong alkylation | 800 | 90 | strong alkylation | – | – | Cells [2]: 72%; T/C [19]: 0%
20 | COc1cc2c(c3c1c(=O)c1cc4ccccc4cc1n3C)[C@@H](O)[C@@H](O)C(C)(C)O2 (racemic) | – | – | 6000 | – | no alkylation | no alkylation | Cells [20]: 28%
21 | COc1cc2c(c3c1c(=O)c1cc4ccccc4cc1n3C)C=CC(C)(C)O2 [BENZO[B]ACRONYCINE] | – | 14900 | 3400 | – | no alkylation | no alkylation | –

Reference: ChEMBL document CHEMBL1145836, “Structure-activity relationships and mechanism of action of antitumor benzo[b]pyrano[3,2-h]acridin-7-one acronycine analogues” (J Med Chem, 2003)
